Active and inactive are the calls of the source. The calls are words filed in the database; no cut-off is given here.
Legend:
MCF7 [1] = experiment: Binding affinity to sigma 2 receptor overexpressed in human MCF7 cells assessed as compound internalization by measuring cellular accumulation at 25 nmol/L after 45 mins by flow cytometry in presence of PB28; format: cell-based
MCF7 [2] = experiment: Cellular uptake in human MCF7 cells at 25 to 100 nmol/L after 45 mins […]; format: ADME, cell-based; settings: mcf7, 0.75 h
[3] = Drug uptake in nucleus of human MCF7 cells at 500 nM after 45 mins by spinning disk confocal microscopy; format: ADME, cell-based; settings: mcf7, 0.75 h, 0.5 µM
In short: (§1)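 MCF7 cells seeded in chamber slides 24 h ahead, treated 45 min with 100 or 500 nM ligand, fixed in 2% PFA for 30 min at 37 °C, washed with PBS. Spinning-disk confocal imaging, background-corrected; subcellular localization assessed, nuclear signal from pixel intensity profiles. Excitation 405, 488 or 561 nm depending on fluorophore.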

MCF7 [4] = experiment: Cellular uptake in human MCF7 cells at 50 to 100 nM after 20 to 40 mins by spinning disk confocal microscopy; format: ADME, cell-based; settings: mcf7, 0.1 µM
In short: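 Live and fixed MCF7 cells imaged by spinning-disk confocal microscopy from 50 nM ligand onward; intracellular fluorescence intensity followed over time after treatment. Excitation 405 nm […], 488 nm (green) or 561 nm (red channel), according to fluorophore.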

[5] = Drug uptake in cytoplasm of human MCF7 cells at 100 to 500 nM after 45 mins by spinning disk confocal microscopy; format: ADME, cell-based; settings: mcf7, 0.75 h, 0.5 µM; in short: as §1
[6] = Drug uptake in perinuclear region of human MCF7 cells at 100 nM after 45 mins by spinning disk confocal microscopy; format: ADME, cell-based; settings: mcf7, 0.75 h, 0.1 µM; in short: as §1
[7] = Drug uptake in vesicle of human MCF7 cells at 100 to 500 nM after 45 mins by spinning disk confocal microscopy; format: ADME, cell-based; settings: mcf7, 0.75 h, 0.5 µM; in short: as §1
MCF7 [8] = experiment: Binding affinity to sigma 2 receptor overexpressed in human MCF7 cells assessed as compound internalization by measuring cellular accumulation at 25 nmol/L after 45 mins by flow cytometry in presence of cis-1-cyclohexyl-4-[4-(2,6-difluorophenyl)cyclohexyl]piperazine; format: cell-based
[9] = Displacement of [3H]DTG from sigma 2 receptor in human MCF7 cells after 45 mins by FACS analysis; format: cell-based
[10] = Displacement of 2-(6-{1-[3-(4-Cyclohexylpiperazin-1-yl)propyl]-1,2,3,4-tetrahydronaphthalen-5-yloxy}hexyl)-5-dimethylamino-1H-isoindole-1,3(2H)-dione from sigma 2 receptor in human MCF7 cells after 45 mins by FACS analysis; format: cell-based
In short: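 Intact, nonpermeabilized MCF7 cells incubated with competitor at 0.1 nmol/L–10 μmol/L followed by 100 nmol/L fluorescent σ2 tracer for 45 min at 37 °C. Washed twice with PBS, detached with dissociation solution, resuspended in PBS. Flow cytometry at 530 nm band-pass, 10 000 events; IC50 taken from displacement curve.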

[11] = target: Sigma non-opioid intracellular receptor 1 (Cavia porcellus, UniProt Q60492); experiment: Displacement of (+)-[3H]pentazocine from Dunkin guinea pig brain sigma 1 receptor
[12] = Displacement of [3H]DTG from Wistar Hannover rat liver sigma 2 receptor
MCF7 [13] = experiment: Binding affinity to sigma 2 receptor in human MCF7 cells at 100 nmol/L after 45 mins by FACS analysis in presence of DTG and (+)-pentazocine; format: cell-based

Chain of Sigma non-opioid intracellular receptor 1 (Q60492 whole entry): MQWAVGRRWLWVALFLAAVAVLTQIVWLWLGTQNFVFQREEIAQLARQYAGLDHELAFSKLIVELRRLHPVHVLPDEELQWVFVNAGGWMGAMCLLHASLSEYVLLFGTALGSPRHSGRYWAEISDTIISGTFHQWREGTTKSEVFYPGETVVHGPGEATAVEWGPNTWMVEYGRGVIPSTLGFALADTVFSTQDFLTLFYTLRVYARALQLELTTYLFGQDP

O=[N+]([O-])c1ccc(NCCCCCCOc2cccc3c2CCCC3CCCN2CCN(C3CCCCC3)CC2)c2nonc12 (stereo not given)
Activity (MCF7 [1]): inactive
Drug uptake (MCF7 [2]): Active
Drug uptake [3]: Active
Drug uptake (MCF7 [4]): Active
Drug uptake [5]: Active
Drug uptake [6]: Active
Drug uptake [7]: Active
Activity (MCF7 [8]): inactive

COc1cccc2c1CCCC2CCCN1CCN(C2CCCCC2)CC1 (stereo not given)
IC50 [9]: 1.2 nM
IC50 [10]: 4.27 nM

O=[N+]([O-])c1ccc(NCCCCCCCCCCOc2cccc3c2CCCC3CCCN2CCN(C3CCCCC3)CC2)c2nonc12 (stereo not given)
Ki [11]: 258 nM
Ki [12]: 31.2 nM

CCN(CC)c1ccc2cc(/C=C/C3=[N+](CCCCCC(=O)NCCCCCCOc4cccc5c4CCCC5CCCN4CCN(C5CCCCC5)CC4)c4ccccc4C3(C)C)c(=O)oc2c1.[Br-] (stereo not given)
Drug uptake [3]: Active
Drug uptake (MCF7 [4]): Active
Ki [11]: 235 nM
Ki [12]: 161 nM
Drug uptake [5]: Active
Drug uptake [6]: Active
Drug uptake [7]: Active

CN(C)c1ccc2c(c1)C(=O)N(CCCCCCOc1cccc3c1CCCC3CCCN1CCN(C3CCCCC3)CC1)C2=O (stereo not given)
Activity (MCF7 [13]): inactive
Activity (MCF7 [1]): inactive
Drug uptake (MCF7 [2]): Active
Drug uptake [3]: Active
Drug uptake (MCF7 [4]): Active
Ki [11]: 5.37 nM
Ki [12]: 6.9 nM
Drug uptake [5]: Active
Drug uptake [6]: Active
Drug uptake [7]: Active
Activity (MCF7 [8]): inactive

Nc1ccc2c3c(cccc13)C(=O)N(CCCCCCOc1cccc3c1CCCC3CCCN1CCN(C3CCCCC3)CC1)C2=O (stereo not given)
Activity (MCF7 [1]): inactive
Drug uptake (MCF7 [2]): Active
Drug uptake [3]: Active
Drug uptake (MCF7 [4]): Active
Ki [11]: 156 nM
Ki [12]: 6.57 nM
Drug uptake [5]: Active
Drug uptake [6]: Active
Drug uptake [7]: Active
Activity (MCF7 [8]): inactive
